Assays:
Bcap37 = assay: Cytotoxicity against human Bcap37 cells after 48 hrs by MTT assay; type: functional, cell-based
How it was run: (§1)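 Tumor cells in log phase in RPMI 1640 + 10% FBS, seeded at 3×10^4 cells mL-1 and incubated 24 h (37 °C, 5% CO2). Test samples added at pre-set concentrations (6 wells each), doxorubicin as reference; 48 h exposure. MTT (2.5 mg·mL-1 in PBS) added for 4 h, formazan dissolved in DMSO, A570 read.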

HepG2 = assay: Cytotoxicity against human HepG2 cells after 48 hrs by MTT assay; type: functional, cell-based; how it was run: as §1
[1] = Cytotoxicity against human PC3 cells after 48 hrs by MTT assay; type: functional, cell-based, PC-3; how it was run: as §1
[2] = Cytotoxicity against human MGC803 cells after 48 hrs by MTT assay; type: functional, cell-based, MGC-803; how it was run: as §1
[3] = Homo sapiens, Bcap37, 48 h, read-out: IC50
[4] = Homo sapiens, HepG2, 48 h, read-out: IC50
[5] = Homo sapiens, PC-3, 48 h, read-out: IC50
[6] = Homo sapiens, MGC-803, 48 h, read-out: IC50

Structure (SMILES)	IC50 (Bcap37; [3]) [µM]	IC50 (HepG2; [4]) [µM]	IC50 [1, 5] [µM]	IC50 [2, 6] [µM]	IC50 (HepG2; hepg2)	IC50 (Bcap37; bcap37)	IC50 ([2]; mgc-803)	IC50 ([1]; pc-3)
CC1=NN(C(=O)CCc2ccccc2)C(c2cc(Br)ccc2O)C1 (stereo unspecified)	41.3	17.9	16.2	21.2				
CC1=NN(C(=O)CCc2ccccc2)C(c2cc(Br)cc(Br)c2O)C1 (stereo unspecified)	27.2	9.17	11.3	17.1				
O=C(CNC1CCCCC1)N1N=C(c2cc3ccccc3oc2=O)CC1c1ccccc1 (stereo unspecified)	38.3	34.4	48.5	26.4				
CC1=NN(C(=O)CN(CC(C)C)CC(C)C)C(c2ccccc2O)C1 (stereo unspecified)	40.5	49.2	32.2	30				
Cc1ccc(S(=O)(=O)N2N=C(c3cc4ccccc4oc3=O)CC2c2ccccc2)cc1 (stereo unspecified)	30.3		48.6	50.2	Not Active			
CCN(CC)CC(=O)N1N=C(C)CC1c1ccccc1O (stereo unspecified)	45.7	51.6	25.9	39.8				
CC(C)(C)NCC(=O)N1N=C(c2cc3ccccc3oc2=O)CC1c1ccccc1 (stereo unspecified)	36.2	31.4	16.4	15.4				
CC1=NN(C(=O)CN(C(C)C)C(C)C)C(c2ccccc2O)C1 (stereo unspecified)	4.96	15.1	32.3	31.2				
CC1=NN(C(=O)/C=C/c2ccccc2)C(c2ccccc2O)C1 (stereo unspecified)		29	42	39.6		Not Active		
CC1CCCCN1CC(=O)N1N=C(c2cc3ccccc3oc2=O)CC1c1ccccc1 (stereo unspecified)			36.3		Not Active	Not Active	Not Active	
CC1=NN(C(=O)c2ccc(C)cc2)C(c2ccccc2O)C1 (stereo unspecified)	9.97	11.3	40.6	26.3				
CC1CC(C)CN(CC(=O)N2N=C(c3cc4ccccc4oc3=O)CC2c2ccccc2)C1 (stereo unspecified)					Not Active	Not Active	Not Active	Not Active
CN1CCN(CC(=O)N2N=C(c3cc4ccccc4oc3=O)CC2c2ccccc2)CC1 (stereo unspecified)	16.9	33.1	25.8	46.1				
CCN(CC)C1CCN(CC(=O)N2N=C(c3cc4ccccc4oc3=O)CC2c2ccccc2)CC1 (stereo unspecified)	15.5	19.3	26.1	32.4				
CCC(=O)N1N=C(C)CC1c1cc(Br)ccc1O (stereo unspecified)	20.8		37.8	50.3	Not Active			
CC(C)(C)OC(=O)N1CCN(CC(=O)N2N=C(c3cc4ccccc4oc3=O)CC2c2ccccc2)CC1 (stereo unspecified)	29.7	28.4	36.4				Not Active	
CC1=NN(C(=O)c2ccc(C)cc2)C(c2cc(Br)ccc2O)C1 (stereo unspecified)	32.6	23.2	41.2	21				
CC1=NN(S(=O)(=O)c2ccc(C)cc2)C(c2cc(Br)ccc2O)C1 (stereo unspecified)	36.8	20.8	33.2	30.7				
O=C(CNC1CC1)N1N=C(c2cc3ccccc3oc2=O)CC1c1ccccc1 (stereo unspecified)			28.5		Not Active	Not Active	Not Active	
Cc1ccc(C(=O)N2N=C(c3cc4ccccc4oc3=O)CC2c2ccccc2)cc1 (stereo unspecified)	26.1	52.3	13.2	31.3				
CC(=O)Oc1ccccc1C1CC(C)=NN1C(=O)CN(C(C)C)C(C)C (stereo unspecified)	19.4	34.1	24.5	20.1				
O=C(CN1CCCC1)N1N=C(c2cc3ccccc3oc2=O)CC1c1ccccc1 (stereo unspecified)		44.3	50.2			Not Active	Not Active	
COc1cccc2c1C(=O)c1c(O)c3c(c(O)c1C2=O)C[C@@](O)(C(=O)CO)C[C@@H]3O[C@H]1C[C@H](N)[C@H](O)[C@H](C)O1 [DOXORUBICIN]	1.12	1.34	0.87					

Reference: ChEMBL document CHEMBL3785019, “Dihydropyrazole derivatives as telomerase inhibitors: Structure-based design, synthesis, SAR and anticancer evaluation in vitro and in vivo” (Eur J Med Chem, 2016)
